This is an account of results in ChEMBL document CHEMBL3124882, “Semi-synthesis of acylated triterpenes from olive-oil industry wastes for the development of anticancer and anti-HIV agents” (Eur J Med Chem, 2014).

Active and inactive are the calls of the source. No cut-off for these calls is given here.

Test [1] concerns B16-F10. Description: Induction of ROS generation in mouse B16F10 cells at IC50 to 2 X IC50 after 72 hrs by rhodamine123/propidium iodide staining-based FACS analysis. Format: functional, cell-based. An outline of the steps:
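B16F10 cells, 11·10^4 per well, treated 72 h at IC50 or 2×IC50, then given fresh medium with dihydrorhodamine 123 at a final 5 µg/mL for 30 min. Cells washed, resuspended in PBS and read by flow cytometry for Rh123 and PI fluorescence (excitation 500 nm, emission 536 nm). Rh123+ cells scored ROS-positive regardless of PI. Three experiments in duplicate, mean ± S.E.M.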
(In flow cytometry, cells or beads pass a laser one at a time.)

The subject of test [2] is B16-F10. Description: Induction of apoptosis in mouse B16F10 cells assessed as necrotic cells at 2 X IC50 after 72 hrs by annexin V-FITC/propidium iodide staining-based FACS analysis (reference value: 4.0 +/- 0.6%). The test is classed as functional.
In test [3] the test system is B16-F10. Description: Induction of apoptosis in mouse B16F10 cells assessed as necrotic cells at IC50 after 72 hrs by annexin V-FITC/propidium iodide staining-based FACS analysis (reference value: 4.0 +/- 0.6%). The test is classed as functional.
Test [4] deals with B16-F10. Description: Induction of apoptosis in mouse B16F10 cells assessed as total apoptotic cells at 2 X IC50 after 72 hrs by annexin V-FITC/propidium iodide staining-based FACS analysis (reference value: 13.7 +/- 2.7%). Format: functional.
For test [5], the system named is B16-F10. Description: Induction of apoptosis in mouse B16F10 cells assessed as total apoptotic cells at IC50 after 72 hrs by annexin V-FITC/propidium iodide staining-based FACS analysis (reference value: 13.7 +/- 2.7%). Format: functional.
Test [6] relates to B16-F10. Description: Induction of apoptosis in mouse B16F10 cells assessed as late apoptotic cells at 2 X IC50 after 72 hrs by annexin V-FITC/propidium iodide staining-based FACS analysis (reference value: 9.8 +/- 2.2%). The test is classed as functional.
Test [7] relates to B16-F10. Description: Induction of apoptosis in mouse B16F10 cells assessed as late apoptotic cells at IC50 after 72 hrs by annexin V-FITC/propidium iodide staining-based FACS analysis (reference value: 9.8 +/- 2.2%). The test is classed as functional.
Test [8] has as its system B16-F10. Description: Induction of apoptosis in mouse B16F10 cells assessed as early apoptotic cells at 2 X IC50 after 72 hrs by annexin V-FITC/propidium iodide staining-based FACS analysis (reference value: 3.9 +/- 0.4%). Format: functional.
For test [9], the system named is B16-F10. Description: Induction of apoptosis in mouse B16F10 cells assessed as early apoptotic cells at IC50 after 72 hrs by annexin V-FITC/propidium iodide staining-based FACS analysis (reference value: 3.9 +/- 0.4%). Format: functional.
The subject of test [10] is B16-F10. Description: Induction of apoptosis in mouse B16F10 cells assessed as normal cells at IC50 after 72 hrs by annexin V-FITC/propidium iodide staining-based FACS analysis (reference value: 77.9 +/- 1.5%). Format: functional.
Test [11] has as its system B16-F10. Description: Cytotoxicity against mouse B16F10 cells after 72 hrs by MTT assay. Format: functional, cell-based. The settings on record: B16-F10, 72 h. An outline of the steps:
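B16F10 cells (DMEM, 2 mM glutamine, 10% heat-inactivated FCS, penicillin/streptomycin; subconfluent) seeded at 11·10^3 per well and exposed to 0–80 µg/mL for 72 h. Compounds were diluted from a 10 mg/mL stock in 50% DMSO/PBS. MTT 0.5 mg/mL for 2 h, formazan dissolved in DMSO, absorbance at 550 nm. Viability is relative to untreated controls; IC50 from four assays of six replicates, mean ± S.E.M.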
Background: Tetrazolium dyes change colour on reduction, which living cells bring about.

Test [12] deals with B16-F10. Description: Induction of apoptosis in mouse B16F10 cells assessed as normal cells at 2 X IC50 after 72 hrs by annexin V-FITC/propidium iodide staining-based FACS analysis (reference value: 77.9 +/- 1.5%). Format: functional.
Test [13] deals with Protease (Human immunodeficiency virus 1, UniProt Q9YQ12). Description: Inhibition of HIV1 recombinant protease expressed in Escherichia coli using Abz-Ala-Arg-Val-Nle-Tyr(NO2)-Glu-Ala-Nle-NH2 as substrate by FRET assay.
Protease, sequence (Q9YQ12 whole entry): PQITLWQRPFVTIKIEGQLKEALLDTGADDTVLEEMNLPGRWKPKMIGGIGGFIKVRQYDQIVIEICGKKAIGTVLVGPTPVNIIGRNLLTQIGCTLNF

In general, IC50 refers to the concentration that inhibits the measured activity by half. As for `CC1(C)CC[C@]2(C(=O)OCc3ccccc3)CC[C@]3(C)C(=CC[C@@H]4[C@@]5(C)CC[C@H](OC(=O)CCC(=O)O)C(C)(C)[C@@H]5CC[C@]43C)[C@@H]2C1`, in test [1], the result was inactive. The Activity is listed as 0.7% in test [2]; 11.1% in test [3]; 91.6% in [4]; 72.1% in test [5]; 17.6% in test [6]; 55.5% in test [7]. Also, the Activity in test [8] came out at 74%; in test [9] it was 16.6%; in test [10], 16.9%; in test [12], 7.7%. Further, half-maximal inhibition in test [11] (IC50) was put at 23.2 µM.

For the compound `CCC(=O)O[C@H]1CC[C@]2(C)[C@H]3CC=C4[C@@H]5CC(C)(C)CC[C@]5(C(=O)O)CC[C@@]4(C)[C@]3(C)CC[C@H]2C1(C)C`, the outcome in test [1] was Active. Besides, the Activity is reported as 2% in test [2]; 1.3% in test [3]; 60.8% in test [4]; 74.4% in test [5]; 16.5% in test [6]; 27.4% in test [7]. Further, the Activity worked out at 44.3% in test [8], 47% in test [9], 24.3% in test [10] and 37.2% in [12]. In [11], this compound registered an IC50 of 161 µM.

For `CCCC(=O)O[C@@H]1C[C@]2(C)[C@H]3CC=C4[C@@H]5CC(C)(C)CC[C@]5(C(=O)O)CC[C@@]4(C)[C@]3(C)CC[C@H]2C(C)(C)[C@H]1O`, the result in test [1] was Active. In addition, the Activity in test [2] was determined as 6.8%; in test [3], 1.2%; in test [4] it was 83%; in [5] it was 77.7%; in [6], 30%; in [7], 22.1%. The Activity in test [8] is listed as 53%; in test [9] it was 55.6%; in test [10], 21%; in test [12], 10.2%. In [11], the IC50 came to 107 µM.

As to `CC(C)(CC(=O)O)CC(=O)O[C@H]1CC[C@]2(C)[C@H]3CC=C4[C@@H]5CC(C)(C)CC[C@]5(C(=O)OCc5ccccc5)CC[C@@]4(C)[C@]3(C)CC[C@H]2C1(C)C`, in test [1], the result was Active. The Activity in test [2] was 6.4%; in test [3], 5.3%; in test [4], 88.8%; in test [5] it was 86.5%; in test [6] it was 36.1%; in test [7], 42.6%. For the same compound, the Activity is given as 52.8% in [8], 44% in test [9], 8.3% in test [10] and 4.9% in [12]. Further, half-maximal inhibition in test [11] (IC50) was put at 14.2 µM.

For the compound `CC1(C)CC[C@]2(C(=O)OCc3ccccc3)CC[C@]3(C)C(=CC[C@@H]4[C@@]5(C)CC[C@H](OC(=O)CCCC(=O)O)C(C)(C)[C@@H]5CC[C@]43C)[C@@H]2C1`, in [1], the result was inactive. Further, the Activity in [2] turned out to be 1.6%; in [3], 15.9%; in test [4], 90.4%; in test [5], 58.4%; in test [6], 24.6%; in test [7] it was 37.9%. Besides, the Activity in test [8] turned out to be 65.8%; in test [9] it was 20.6%; in test [10] it was 25.8%; in test [12] it was 8.1%. The compound also gave an IC50 in test [11] of 29.9 µM.

As for `CC(C)(CC(=O)O)CC(=O)O[C@@H]1C[C@]2(C)[C@H]3CC=C4[C@@H]5CC(C)(C)CC[C@]5(C(=O)OCc5ccccc5)CC[C@@]4(C)[C@]3(C)CC[C@H]2C(C)(C)[C@H]1O`, the outcome in test [1] was Active. Besides, the Activity in [2] was determined as 5.6%; in test [3], 1.8%; in [4], 92.2%; in [5] it was 62.8%; in test [6] it was 65.3%; in test [7] it was 46.3%. Also, the Activity worked out at 26.9% in test [8], 16.5% in test [9], 35.4% in test [10] and 2.2% in [12]. For the same compound, the IC50 in test [11] was 28.3 µM.

Turning to `CC1(C)CC[C@]2(C(=O)OCc3ccccc3)CC[C@]3(C)C(=CC[C@@H]4[C@@]5(C)CC[C@H](OC(=O)c6ccccc6C(=O)O)C(C)(C)[C@@H]5CC[C@]43C)[C@@H]2C1`, the outcome in test [1] was inactive. In addition, the Activity in test [2] is 1%; in [3] it was 1.5%; in [4] it was 95.4%; in test [5] it was 94.6%; in test [6] it was 28.5%; in [7] it was 30.3%. The Activity is 66.9% in test [8], 64.3% in test [9], 3.9% in test [10] and 3.7% in test [12]. The figures for the IC50 in test [11] and in test [13] were 26.8 µM and 0.4 µM, respectively.

With `CC1(C)CC[C@]2(C(=O)OCc3ccccc3)CC[C@]3(C)C(=CC[C@@H]4[C@@]5(C)C[C@@H](OC(=O)CCCC(=O)O)[C@H](O)C(C)(C)[C@@H]5CC[C@]43C)[C@@H]2C1`, the result in [1] was Active. The Activity in [2] is 0.9%; in [3], 1.6%; in test [4] it was 78.9%; in test [5] it was 25.2%; in test [6], 19.8%; in [7] it was 14.6%. Moreover, the Activity was 59.1% in [8], 10.6% in test [9], 73.3% in test [10] and 20.2% in [12]. In addition, in test [11], the IC50 amounted to 63.2 µM.

As to `CC(=O)O[C@@H]1C[C@]2(C)[C@H]3CC=C4[C@@H]5CC(C)(C)CC[C@]5(C(=O)OCc5ccccc5)CC[C@@]4(C)[C@]3(C)CC[C@H]2C(C)(C)[C@H]1O`, the result in test [1] was Active. Further, the Activity in [2] turned out to be 0.6%; in test [3], 1.2%; in [4] it was 98.4%; in test [5] it was 86%; in test [6], 27.1%; in [7] it was 20%. Besides, the Activity in test [8] was found to be 71.3%; in [9], 66%; in [10] it was 12.9%; in test [12] it was 1.1%. In [11], this compound registered an IC50 of 39.6 µM.

Consider `CC(=O)O[C@@H]1C[C@]2(C)[C@H]3CC=C4[C@@H]5CC(C)(C)CC[C@]5(C(=O)O)CC[C@@]4(C)[C@]3(C)CC[C@H]2C(C)(C)[C@H]1OC(C)=O`, for which the result in test [1] was Active. In addition, the Activity is 1.5% in test [2]; 7.1% in test [3]; 88.9% in [4]; 61.6% in test [5]; 59.3% in test [6]; 52.9% in [7]. Also, the Activity in test [8] is listed as 29.6%; in [9], 8.7%; in test [10], 31.4%; in test [12] it was 9.7%. Moreover, the IC50 in [11] amounted to 44.1 µM.

Consider `CC1(C)CC[C@]2(C(=O)O)CC[C@]3(C)C(=CC[C@@H]4[C@@]5(C)CC[C@H](OC(=O)c6ccccc6)C(C)(C)[C@@H]5CC[C@]43C)[C@@H]2C1`, for which, in [1], the result was Active. Moreover, the Activity in test [2] was determined as 8.5%; in test [3], 3.8%; in test [4], 60%; in test [5], 51.6%; in test [6] it was 50.5%; in [7] it was 37.6%. Besides, the Activity is 9.5% in [8], 14% in test [9], 44.6% in test [10] and 31.6% in [12]. The compound further yielded an IC50 in test [11] of 162 µM.
